Tests used:
[1] = target: T1, Type-1 angiotensin II receptor (Homo sapiens, UniProt P30556); assay: Displacement of [125I]-Sar1Ile8-angiotensin 2 from angiotensin 2 AT1 receptor (unknown origin) after 180 mins by gamma counting analysis
T1 sequence (P30556 whole entry): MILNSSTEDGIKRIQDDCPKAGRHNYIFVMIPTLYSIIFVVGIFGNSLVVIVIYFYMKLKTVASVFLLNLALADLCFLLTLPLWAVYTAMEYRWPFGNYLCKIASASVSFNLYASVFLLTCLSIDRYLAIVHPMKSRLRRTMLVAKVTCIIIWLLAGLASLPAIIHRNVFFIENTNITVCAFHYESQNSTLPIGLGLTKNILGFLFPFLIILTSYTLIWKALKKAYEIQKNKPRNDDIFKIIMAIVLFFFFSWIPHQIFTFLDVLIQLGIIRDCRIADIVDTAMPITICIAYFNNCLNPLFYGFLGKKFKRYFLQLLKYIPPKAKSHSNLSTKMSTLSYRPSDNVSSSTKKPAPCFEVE

[2] = target: T2, Type-2 angiotensin II receptor (Homo sapiens, UniProt P50052); assay: Displacement of [125I]-Sar1Ile8-angiotensin 2 from angiotensin 2 AT2 receptor (unknown origin) after 180 mins by gamma counting analysis
T2 sequence (P50052 whole entry): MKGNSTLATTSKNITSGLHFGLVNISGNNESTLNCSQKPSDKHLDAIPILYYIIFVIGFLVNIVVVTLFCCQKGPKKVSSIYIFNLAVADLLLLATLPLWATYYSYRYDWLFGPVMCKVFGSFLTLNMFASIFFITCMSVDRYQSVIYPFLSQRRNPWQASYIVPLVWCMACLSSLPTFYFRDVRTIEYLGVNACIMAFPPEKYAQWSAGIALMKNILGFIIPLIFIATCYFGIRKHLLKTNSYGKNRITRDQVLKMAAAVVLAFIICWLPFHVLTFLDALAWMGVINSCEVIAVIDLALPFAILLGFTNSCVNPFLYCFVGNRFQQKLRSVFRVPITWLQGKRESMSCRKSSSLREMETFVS

[3] = Antagonist activity at angiotensin 2 receptor in Japanese white rabbit thoracic aorta assessed as inhibition of angiotensin 2-induced contraction after 60 mins by Schild plot analysis; type: tissue-based, Oryctolagus cuniculus
Procedure, shortened: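 Helical aortic strips (3-4 mm wide, 15-20 mm long) in 10-mL baths of bicarbonate salt solution (CaCl2·2H2O 2.5, NaHCO3 25, glucose 11.1), 37 °C, 95% O2/5% CO2, isometric tension. 1 h equilibration with 15-min washes; 67 mM KCl sets maximal contraction; 30 min washout; antagonist or vehicle for 60 min, then cumulative Ang II curves, one per strip. Response as % of KCl maximum; pA2 from Schild plot.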

[4] = target: T3, Type-1 angiotensin II receptor (Homo sapiens) (UniProt P30556); assay: Ratio of losartan IC50 to compound IC50 for angiotensin 2 AT1 receptor (unknown origin)
T3 sequence (whole entry): T1 sequence (P30556 whole entry)

Rattus norvegicus = assay: Antihypertensive activity in SHR rat assessed as decrease in blood pressure at 10 mg/kg, po by tail plethysmography; type: functional
Procedure, shortened: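 Male SHR, 19-21 weeks old, n = 6 per group, with a vehicle group (water, 10 mL/kg). Single oral dose of 10 mg/kg. Blood pressure and heart rate measured by tail plethysmography in unanesthetized rats after a warming period.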

| SMILES | IC50 [1] [nM] | IC50 [2] [nM] | pA2 [3] | Ratio IC50 [4] | Activity (Rattus norvegicus) [mmHg] |
| --- | --- | --- | --- | --- | --- |
| CCCc1nc2c(C)cc(C(=O)NCCCc3ccccc3)cc2n1Cc1ccc(-c2ccccc2C(=O)O)cc1 | 115 | – | – | – | – |
| CCCc1nc2c(C)cc(NC(=O)c3ccc(C)cc3)cc2n1Cc1ccc(-c2ccccc2C(=O)O)cc1 | 4.9 | > 10000 | 8.25 | – | – |
| CCCCc1nc(Cl)c(CO)n1Cc1ccc(-c2ccccc2-c2nnn[nH]2)cc1 [LOSARTAN] | – | – | 7.92 | – | – |
| CCCc1nc2c(C)cc(C(=O)NCCCN3CCOCC3)cc2n1Cc1ccc(-c2ccccc2C(=O)O)cc1 | 10 | 718 | – | – | – |
| CCCC(=O)Nc1cc(C)c2nc(CCC)n(Cc3ccc(-c4ccccc4C(=O)O)cc3)c2c1 | 0.3 | 53 | – | – | – |
| CCCc1nc2c(C)cc(C(=O)N3CCCCC3)cc2n1Cc1ccc(-c2ccccc2C(=O)O)cc1 | 20 | 42 | – | – | – |
| CCCc1nc2c(C)cc(NC(=O)Cc3ccccc3)cc2n1Cc1ccc(-c2ccccc2C(=O)O)cc1 | 1.2 | 77 | 8.21 | – | – |
| CCCc1nc2c(C)cc(NC(C)=O)cc2n1Cc1ccc(-c2ccccc2C(=O)O)cc1 | 1430 | – | – | – | – |
| CCCc1nc2c(C)cc(NC(=O)OC)cc2n1Cc1ccc(-c2ccccc2C(=O)O)cc1 | 0.7 | 4370 | 8.15 | – | – |
| CCCc1nc2c(C)cc(C(=O)Nc3ccc(C)cc3)cc2n1Cc1ccc(-c2ccccc2C(=O)O)cc1 | 39 | 61 | – | – | – |
| CCCc1nc2c(C)cc(NC(=O)CCc3ccccc3)cc2n1Cc1ccc(-c2ccccc2C(=O)O)cc1 | 0.1 | 149 | 8.43 | 10 | >30 |
| CCCNC(=O)c1cc(C)c2nc(CCC)n(Cc3ccc(-c4ccccc4C(=O)O)cc3)c2c1 | 1340 | – | – | – | – |
| CCCc1nc2c(C)cc(C(=O)N3CCOCC3)cc2n1Cc1ccc(-c2ccccc2C(=O)O)cc1 | 1010 | – | – | – | – |
| CCCc1nc2c(C)cc(C(=O)NCCc3ccccc3)cc2n1Cc1ccc(-c2ccccc2C(=O)O)cc1 | 3 | > 10000 | 8.51 | 10 | >30 |
| CCCCNC(=O)c1cc(C)c2nc(CCC)n(Cc3ccc(-c4ccccc4C(=O)O)cc3)c2c1 | 13 | 164 | – | – | – |
| CCCc1nc2c(C)cc(C(=O)NCCN3CCOCC3)cc2n1Cc1ccc(-c2ccccc2C(=O)O)cc1 | 11 | > 10000 | 8.2 | – | – |
| CCCc1nc2c(C)cc(NC(=O)CC)cc2n1Cc1ccc(-c2ccccc2C(=O)O)cc1 | 0.4 | 78 | – | – | – |
| CCCc1nc2c(C)cc(NC(=O)c3ccccc3)cc2n1Cc1ccc(-c2ccccc2C(=O)O)cc1 | 3.9 | 6 | – | – | – |

Reference: ChEMBL document CHEMBL2434924, “Nonpeptidic angiotensin II AT₁ receptor antagonists derived from 6-substituted aminocarbonyl and acylamino benzimidazoles” (Eur J Med Chem, 2013)
